Experiments:
HL-60 = experiment: Antitumor activity against human HL60 cells; format: functional; conditions: for CC50: read-out: Log LC50 (the source's name) (converted); for TGI: read-out: Log TGI (converted)
Summary of the method: (§1)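 Tested in the NCI in vitro disease-oriented human tumor cell screen. The endpoints are IC50 (molar concentration giving 50% growth inhibition), TGI (total growth inhibition) and LC50 (50% net cell death). The maximal concentration tested was 100 μM. Subpanel values are means of several individual cell lines.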

SR = experiment: Antitumor activity against human SR cells; format: functional
Summary of the method: (§2)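 NCI in vitro disease-oriented tumour cell line screen. Read-outs are IC50 (molar concentration giving 50% growth inhibition), TGI (molar concentration giving total inhibition of net growth) and LC50 (molar concentration giving 50% net cell death). The maximal concentration tested was 100 μM.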

NCI-H322M = experiment: Antitumor activity against human NCI-H322M cells; format: functional; conditions: for CC50: read-out: Log LC50 (the source's name) (converted); for TGI: read-out: Log TGI (converted); summary of the method: as §1
COLO 205 = experiment: Antitumor activity against human COLO 205 cells; format: functional; conditions: for CC50: read-out: Log LC50 (the source's name) (converted); for TGI: read-out: Log TGI (converted); summary of the method: as §1
HCT-15 = experiment: Antitumor activity against human HCT15 cells; format: functional; conditions: for CC50: read-out: Log LC50 (the source's name) (converted); for TGI: read-out: Log TGI (converted); summary of the method: as §1
SW-620 = experiment: Antitumor activity against human SW620 cells; format: functional; conditions: for CC50: read-out: Log LC50 (the source's name) (converted); for TGI: read-out: Log TGI (converted); summary of the method: as §2
SNB-19 = experiment: Antitumor activity against human SNB19 cells; format: functional; conditions: for TGI: read-out: Log TGI (converted); summary of the method: as §1
[1] = Antitumor activity against human LOX IMV1 cells; format: functional, cell-based; summary of the method: as §1
M14 = experiment: Antitumor activity against human M14 cells; format: functional; conditions: for CC50: read-out: Log LC50 (the source's name) (converted); for TGI: read-out: Log TGI (converted); summary of the method: as §1
786-0 = experiment: Antitumor activity against human 786-0 cells; format: functional; conditions: for TGI: read-out: Log TGI (converted); summary of the method: as §1
DU-145 = experiment: Antitumor activity against human DU145 cells; format: functional; conditions: for CC50: read-out: Log LC50 (the source's name) (converted); for TGI: read-out: Log TGI (converted); summary of the method: as §1
MDA-MB-435 = experiment: Antitumor activity against human MDA-MB-435 cells; format: functional; conditions: for CC50: read-out: Log LC50 (the source's name) (converted); for TGI: read-out: Log TGI (converted); summary of the method: as §1
T47D = experiment: Antitumor activity against human T47D cells; format: functional; conditions: for CC50: read-out: Log LC50 (the source's name) (converted); for TGI: read-out: Log TGI (converted); summary of the method: as §2
NCI-H460 [2] = experiment: Antitumor activity against human NCI-H460 cells at 50 uM relative to control; format: functional
Summary of the method: (§3)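 Tested in the NCI three-cell-line one-dose primary anticancer prescreen. The read-out is growth as % of untreated control cells (100%) at 50 μM.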

MCF7 [3] = experiment: Antitumor activity against human MCF7 cells at 50 uM relative to control; format: functional; summary of the method: as §3
SF-268 [4] = experiment: Antitumor activity against human SF268 cells at 50 uM relative to control; format: functional; summary of the method: as §3
NCI = experiment: Antitumor activity against human NCI CNS cancer cell line panel; format: functional, cell-based; summary of the method: as §1
carcinoma cell line = experiment: Antitumor activity against human NCI ovarian carcinoma cell line panel; format: functional, cell-based; summary of the method: as §1
CCRF-CEM = experiment: Antitumor activity against human CCRF-CEM cells; format: functional
Summary of the method: (§4)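 Tested in the NCI in vitro disease-oriented tumor cell screen, up to a top concentration of 100 µM. Read-outs: IC50 is the molar concentration giving 50% growth inhibition, TGI the concentration giving total growth inhibition, and LC50 the concentration giving 50% net cell death.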

MOLT-4 = experiment: Antitumor activity against human MOLT4 cells; format: functional; summary of the method: as §4
NCI-H226 = experiment: Antitumor activity against human NCI-H226 cells; format: functional; summary of the method: as §4
NCI-H522 = experiment: Antitumor activity against human NCI-H522 cells; format: functional; summary of the method: as §4
HCC 2998 = experiment: Antitumor activity against human HCC2998 cells; format: functional; summary of the method: as §4
HT-29 = experiment: Antitumor activity against human HT29 cells; format: functional; summary of the method: as §4
ACHN = experiment: Antitumor activity against human ACHN cells; format: functional; summary of the method: as §4
NCI-H460 [5] = experiment: Antitumor activity against human NCI-H460 cells at 100 uM relative to control; format: functional
Summary of the method: (§5)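 NCI three-cell-line one-dose primary anticancer prescreen at 100 µM. Growth is expressed as % of untreated control cells, with the control taken as 100%.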

MCF7 [6] = experiment: Antitumor activity against human MCF7 cells at 100 uM relative to control; format: functional; summary of the method: as §5
SF-268 [7] = experiment: Antitumor activity against human SF268 cells at 100 uM relative to control; format: functional; summary of the method: as §5
Malme-3M = experiment: Antitumor activity against human MALME-3M cells; format: functional; summary of the method: as §4
A498 = experiment: Antitumor activity against human A498 cells; format: functional; summary of the method: as §4
RXF 393 = experiment: Antitumor activity against human RXF393 cells; format: functional; summary of the method: as §4
SN12C = experiment: Antitumor activity against human SN12C cells; format: functional; summary of the method: as §4
[8] = Antitumor activity against human NCI/ADR RES cells; format: functional; summary of the method: as §4
[9] = read-out: Log LC50 (the source's name) (converted)
[10] = read-out: LC50 (the source's name)

CN(/N=N/c1nc(OCc2ccccc2)c2nc[nH]c2n1)C(=O)Oc1ccc([N+](=O)[O-])cc1
GI50 (HL-60): 12 µM | CC50 (HL-60): > 50.1 µM | TGI (HL-60): > 50.1 µM | GI50 (SR): 26.3 µM | CC50 (SR; [9]): > 50.1 µM | TGI (SR; read-out: Log TGI (converted)): > 50.1 µM | GI50 (NCI-H322M): 9.33 µM | CC50 (NCI-H322M): 45.7 µM | TGI (NCI-H322M): 20.9 µM | GI50 (COLO 205): 10.2 µM | CC50 (COLO 205): > 50.1 µM | TGI (COLO 205): 29.5 µM | GI50 (HCT-15): 8.91 µM | CC50 (HCT-15): 44.7 µM | TGI (HCT-15): 20 µM | GI50 (SW-620): 9.12 µM | CC50 (SW-620): > 50.1 µM | TGI (SW-620): 26.3 µM | GI50 (SNB-19): 9.55 µM | LC50 (SNB-19): > 50.1 µM | TGI (SNB-19): 28.2 µM | GI50 [1]: 1.15 µM | IC50 [1]: 1.1 µM | CC50 [1, 10]: 27 µM | CC50 [1, 9]: 26.9 µM | TGI ([1]; read-out: Log TGI (converted)): 10.7 µM | TGI ([1]; read-out: TGI): 11 µM | GI50 (M14): 8.91 µM | CC50 (M14): 38 µM | TGI (M14): 18.2 µM | GI50 (786-0): 8.71 µM | LC50 (concentration giving 50% net cell death) (786-0): > 50.1 µM | TGI (786-0): 23.4 µM | GI50 (DU-145): 9.12 µM | CC50 (DU-145): 42.7 µM | TGI (DU-145): 19.5 µM | GI50 (MDA-MB-435): 12.3 µM | CC50 (MDA-MB-435): > 50.1 µM | TGI (MDA-MB-435): 39.8 µM | GI50 (T47D): 14.1 µM | CC50 (T47D): > 50.1 µM | TGI (T47D): 32.4 µM | Activity (NCI-H460 [2]): 0% | Activity (MCF7 [3]): 1% | Activity (SF-268 [4]): 4% | IC50 (NCI): 9 µM | TGI (NCI): 30 µM | CC50 (NCI; [10]): 47 µM | IC50 (carcinoma cell line): 12 µM | TGI (carcinoma cell line): 34 µM | CC50 (carcinoma cell line; [10]): 50 µM

CN(/N=N/c1nc(OCc2ccccc2)c2nc[nH]c2n1)C(=O)N(C)/N=N/c1nc(OCc2ccccc2)c2nc[nH]c2n1
GI50 (HL-60): 63.1 µM | CC50 (HL-60): > 100 µM | TGI (HL-60): > 100 µM | GI50 (NCI-H322M): 41.7 µM | CC50 (NCI-H322M): > 100 µM | TGI (NCI-H322M): > 100 µM | GI50 (COLO 205): 37.2 µM | CC50 (COLO 205): > 100 µM | TGI (COLO 205): > 100 µM | GI50 (HCT-15): 35.5 µM | CC50 (HCT-15): > 100 µM | TGI (HCT-15): > 100 µM | GI50 (SW-620): 72.4 µM | CC50 (SW-620): > 100 µM | TGI (SW-620): > 100 µM | GI50 (SNB-19): > 100 µM | LC50 (SNB-19): > 100 µM | TGI (SNB-19): > 100 µM | GI50 [1]: 37.2 µM | CC50 [1, 9]: > 100 µM | TGI ([1]; read-out: Log TGI (converted)): > 100 µM | GI50 (M14): 70.8 µM | CC50 (M14): > 100 µM | TGI (M14): > 100 µM | GI50 (786-0): 60.3 µM | LC50 (concentration giving 50% net cell death) (786-0): > 100 µM | TGI (786-0): > 100 µM | GI50 (DU-145): 38.9 µM | CC50 (DU-145): > 100 µM | TGI (DU-145): > 100 µM | GI50 (MDA-MB-435): 49 µM | CC50 (MDA-MB-435): > 100 µM | TGI (MDA-MB-435): > 100 µM | GI50 (T47D): 39.8 µM | CC50 (T47D): > 100 µM | TGI (T47D): > 100 µM | GI50 (CCRF-CEM): 50.1 µM | CC50 (CCRF-CEM; [9]): > 100 µM | TGI (CCRF-CEM; read-out: Log TGI (converted)): > 100 µM | GI50 (MOLT-4): 53.7 µM | CC50 (MOLT-4; [9]): > 100 µM | TGI (MOLT-4; read-out: Log TGI (converted)): > 100 µM | GI50 (NCI-H226): 38.9 µM | CC50 (NCI-H226; [9]): > 100 µM | TGI (NCI-H226; read-out: Log TGI (converted)): > 100 µM | GI50 (NCI-H522): 39.8 µM | CC50 (NCI-H522; [9]): > 100 µM | TGI (NCI-H522; read-out: Log TGI (converted)): > 100 µM | GI50 (HCC 2998): 19.5 µM | CC50 (HCC 2998; [9]): > 100 µM | TGI (HCC 2998; read-out: Log TGI (converted)): 81.3 µM | GI50 (HT-29): 60.3 µM | CC50 (HT-29; [9]): > 100 µM | TGI (HT-29; read-out: Log TGI (converted)): > 100 µM | GI50 (ACHN): 31.6 µM | CC50 (ACHN; [9]): > 100 µM | TGI (ACHN; read-out: Log TGI (converted)): > 100 µM | Activity (NCI-H460 [5]): 58% | Activity (MCF7 [6]): 74% | Activity (SF-268 [7]): 46% | GI50 (Malme-3M): 40.7 µM | CC50 (Malme-3M; [9]): > 100 µM | TGI (Malme-3M; read-out: Log TGI (converted)): > 100 µM | GI50 (A498): 19.5 µM | CC50 (A498; [9]): > 100 µM | TGI (A498; read-out: Log TGI (converted)): 53.7 µM | GI50 (RXF 393): 79.4 µM | CC50 (RXF 393; [9]): > 100 µM | TGI (RXF 393; read-out: Log TGI (converted)): > 100 µM | GI50 (SN12C): 56.2 µM | CC50 (SN12C; [9]): > 100 µM | TGI (SN12C; read-out: Log TGI (converted)): > 100 µM | GI50 [8]: 46.8 µM | CC50 [8, 9]: > 100 µM | TGI ([8]; read-out: Log TGI (converted)): > 100 µM | IC50 (NCI): 55 µM | TGI (NCI): > 100 µM | IC50 (carcinoma cell line): 50 µM | TGI (carcinoma cell line): > 100 µM
